Published values gathered from unrelated publications.
Compare with care: the assays were run in different laboratories.
Observed: cell growth or viability

SMILES | cell line | technique | concentration | time | viability [%]
CC(=NNC(=O)COc1ccc2c(C)c(Cc3ccccc3)c(=O)oc2c1C)c1ccc(Br)cc1 | HepG2 | MTT | 100 µg/mL | – | 34.7
CC(=O)Nc1ccc(/C(C)=N/N=c2\sc(C(C)=O)nn2-c2ccc(C)cc2)cc1 | HepG2 | MTT | 0.312 µM | – | 100
CC(C)(C)c1cnc(CSc2cnc(NC(=O)C3CCN(CCCCSc4cccc5c4C(=O)N(C4CCC(=O)NC4=O)C5=O)CC3)s2)o1 (stereo not drawn) | HH | CCK-8 | 1 nM | – | 100
CC(=NNC(=O)c1ccc(N)cc1)c1ccc(Nc2nnc(-c3ccc(Cl)cc3)c3ccccc23)cc1 | HepG2 | MTT | 0.625 µM | 24 h | 91.5
CC(=O)c1nn(-c2ccccc2Cl)/c(=N/N=C(\C)c2ccc(NC(=O)c3ccccc3)cc2)s1 | HepG2 | MTT | 5 µM | – | 6.09
CC(C)(C)c1cnc(CSc2cnc(NC(=O)C3CCN(CCCCCSc4cccc5c4CN(C4CCC(=O)NC4=O)C5=O)CC3)s2)o1 (stereo not drawn) | HH | CCK-8 | 0.25 µM | – | 0
CC(=NNC(=O)c1cccnc1)c1ccc(Nc2nnc(-c3ccc(Cl)cc3)c3ccccc23)cc1 | HepG2 | MTT | 2.5 µM | 24 h | 6.93
CC(C)(C)c1cnc(CSc2cnc(NC(=O)C3CCN(C(=O)COCCOCCSc4cccc5c4C(=O)N(C4CCC(=O)NC4=O)C5=O)CC3)s2)o1 (stereo not drawn) | HH | CCK-8 | 0.5 µM | – | 13.5
CC(=NNC(=O)c1ccccc1Br)c1ccc(Nc2nnc(-c3ccc(Cl)cc3)c3ccccc23)cc1 | HepG2 | MTT | 0.625 µM | 24 h | 21.2
